# Compound activity as filed in PubChem.
# A selection: hits, their analogues and other compounds. The true share with any hit is near 4.1%.
# KCNQ1 pot = potentiators or activators of KCNQ1 channel, primary screen, cell-based, thallium flux, high-throughput | Potassium voltage-gated channel subfamily KQT member 1 (Homo sapiens), P51787 | CHO-K1 KCNQ1, thallium flux FluxOR fluorescence; stronger effect = higher value | B-score at 10 µM | 310,000 tested, 0.35% active;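 active means fluorescence ratio B-score, a plate-corrected score, at least three library SD, with initial intensity B-score within 5 SD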
#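 System: Stable KCNQ1 CHO-K1 line | Incubation: 90 min dye loading and 20 min compound exposure, both at room temperature | Measure: Ratio B score | Medium: Assay buffer for compound exposure, DMSO matched across wells | Compound dosing: Single-concentration screen | Probe or stimulus: K+/Tl+ depolarizing stimulus | Measured by: Kinetic FluxOR fluorescence, 10 s baseline plus 110 s post-stimulus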
# KCNK9 block = KCNK9 potassium channel inhibitors, primary screen, HEK293 cells, thallium flux. Potassium channel subfamily K member 9 (Homo sapiens), Q9NPC2. FluxOR thallium flux fluorescence; stronger effect = lower value. B-score at 10 µM. 310,000 tested, 1.2% active. AID 488922, 2010;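 active means ratio B-score over 3 SD below the library mean, with starting fluorescence within 5 SD of its mean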;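 further: negative B-score means less thallium flux so channel inhibition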
# KCNK3 inh = human KCNK3 channel inhibitors, primary screen, CHO cells, FluxOR thallium flux, B-score; FluxOR fluorescence; stronger effect = lower value; B-score at 10 µM; AID 602410, 2012; 340,000 tested, 0.84% active;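 active means B-score under library mean minus 4 SD, starting fluorescence ratio at most library mean plus 5 SD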;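 further: more negative B-score means stronger inhibition of thallium flux through KCNK3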
# Target sequence (O14649 whole entry, looked up): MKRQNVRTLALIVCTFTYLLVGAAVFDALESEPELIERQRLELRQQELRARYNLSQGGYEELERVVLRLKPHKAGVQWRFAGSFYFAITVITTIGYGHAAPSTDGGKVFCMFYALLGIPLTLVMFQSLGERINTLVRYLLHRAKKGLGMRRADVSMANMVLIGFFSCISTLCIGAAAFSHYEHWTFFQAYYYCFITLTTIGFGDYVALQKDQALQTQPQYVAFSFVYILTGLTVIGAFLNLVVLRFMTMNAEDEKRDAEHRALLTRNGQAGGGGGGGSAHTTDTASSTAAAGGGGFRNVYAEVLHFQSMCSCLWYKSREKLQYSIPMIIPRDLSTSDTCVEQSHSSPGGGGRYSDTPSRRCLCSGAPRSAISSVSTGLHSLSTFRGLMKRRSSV
# hERG rescue = hERG rescue from dofetilide block, primary screen, cell-based, CHO-hERG, FluxOR thallium flux, dofetilide IC70; 310,000 tested, 0.51% active; AID 1511, 2009; dofetilide IC70 present; activation (rescue from dofetilide block), less the hit threshold, % at 10 µM;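 active means activation above the mean of controls blocked by dofetilide plus 5 SD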;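 further: thallium influx through hERG after potassium depolarization seen as dye fluorescence rise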
# KCC2 mod = KCC2 cotransporter modulators, thallium flux, primary screen, cell-based, HEK293 KCC2, FluoZin-2 fluorescence, MLSMR; Solute carrier family 12 member 5 (Homo sapiens), Q9H2X9; KCC2 cells, thallium flux FluoZin-2 fluorescence; B-score of Tl+ flux slope (higher = more flux/activation; lower = inhibition) at 10 µM; 190,000 tested, 2.2% active;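 active means thallium flux slope and its plate-corrected score both differing from the plate sample mean at a set confidence after two filtering rounds, in either direction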;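 further: slope of fluorescence scaled to starting intensity during 10 to 20 s after thallium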
# KCNQ1 inh = inhibitors of human KCNQ1 channel, primary screen, cell-based, thallium flux, high-throughput; Potassium voltage-gated channel subfamily KQT member 1 (Homo sapiens), P51787; CHO-K1 KCNQ1, FluxOR thallium flux fluorescence; stronger effect = higher value; B-score at 10 µM; 310,000 tested, 1.3% active; AID 2642, 2010;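 active means compounds whose thallium flux B-score, printed positive for inhibition, exceeds three library SD while starting fluorescence stays within three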;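 further: channel opened by potassium depolarization with thallium stimulus after 20 min compound exposure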
# Hits are given with their value; i = inactive; nt = not tested or not shown.
SMILES,KCNQ1 pot,KCNK9 block,KCNK3 inh,hERG rescue,KCC2 mod,KCNQ1 inh
Cc1ccc(/C=N/NC(=O)CSc2nc3ccccc3n2Cc2ccccc2)o1,i,i,i,i,i,i
O=C(CSc1nnc(SCc2ccccc2)s1)N/N=C/C=C/c1ccccc1[N+](=O)[O-],i,-7.8,i,i,i,i
O=C(Nc1nccs1)c1ccc(COc2ccccc2Br)o1,i,-7.08,i,i,nt,i
O=c1[nH][nH]c(=O)c2nc(Nc3ccccc3)ncc12,nt,nt,i,nt,nt,nt
O=C(Nc1ccccc1Cl)C1C(c2ccccc2)C1(Cl)Cl (stereo not given),i,i,i,i,nt,6
Cc1ccc(C(=O)C=Cc2cccc(C)c2)cc1,nt,nt,i,nt,nt,nt
CC(C)N1C(=O)/C(=C/c2nc3ccccc3c(=O)n2-c2ccccc2)c2ccccc21,i,i,i,i,i,6
COc1ccc(CCNC(=O)C(=O)NCC2CCCN2S(=O)(=O)c2ccc(OC)cc2)cc1 (stereo not given),i,i,i,i,nt,i
Cc1ccc(SCc2nc3ccccc3n2CC(=O)Nc2ccccc2)cc1,i,-6.9,i,i,i,i
CC(C)Cc1ccc(C(C)C(N)=NCCc2ccccc2)cc1 (stereo not given),i,i,i,i,nt,9
CCCCn1c(O)c(N=Nc2ccccn2)c2ccccc21,i,i,i,i,11.4,i
COc1ccc(Nc2nc(-c3ccc(OC)cc3)c(CCC(=O)O)s2)cc1,i,i,i,i,i,i
CCc1nn(-c2cc(Cl)ccc2OC)c2c1C(=O)CCC2,i,i,i,i,nt,i
COc1ccc(-c2csc3ncnc(N4CCN(C(=O)c5ccco5)CC4)c23)cc1,i,i,i,i,nt,i
Cc1nc2ccccc2c(=O)n1CCCN1CCOCC1,i,i,i,5.8,i,i
CCCCn1c(N)c(N(CC(C)C)C(=O)CSc2ccccc2C)c(=O)[nH]c1=O,i,i,i,i,nt,i
O=C(Nc1ccc([N+](=O)[O-])cc1Cl)c1cc(Cl)ccc1O,nt,nt,i,nt,nt,nt
COc1ccsc1C(=O)Nc1ccc(F)cc1F,i,i,i,i,nt,i
COc1ccc(CC(=O)N2CCN(c3ccccc3OC)CC2)cc1OC,i,i,i,i,nt,i
Cc1ccc(C)c(SCc2noc(C(=O)NC(C)C)c2C(=O)O)c1,9,i,i,i,i,i
COCCNC(=S)N/N=C(\C)c1ccc(Cl)c(Cl)c1Cl,i,i,i,i,i,i
CCN(CC)CCN(C(=O)CCS(=O)(=O)c1ccccc1)c1nc2c(C)cc(C)cc2s1,i,i,i,i,nt,i
O=C(NC(=S)N1CCCCCC1)c1ccc(Cl)cc1Cl,21,i,i,7.0,88.2,i
COc1ccc(CN(C(=O)c2nsc(Cl)c2Cl)C(C(=O)NC2CCCC2)c2ccc(C)cc2)cc1 (stereo not given),i,i,i,i,i,11
O=c1c2ccccc2nc(-c2cccc(Cl)c2)n1O,13,i,i,22.8,18.3,i
SMILES,KCNQ1 pot,KCNK9 block,KCNK3 inh,hERG rescue,KCC2 mod,KCNQ1 inh
COc1cccc(CC2(CO)CCCN(C/C=C/c3ccccc3OC)C2)c1 (stereo not given),i,i,i,i,nt,i
O=[N+]([O-])c1ccc(CN2CCN(c3nc4ccccc4s3)CC2)cc1,i,i,i,i,nt,i
Cn1nc(C(=O)NC2CCCCC2)c2c1-c1ccccc1SC2,i,i,i,i,nt,i
CC[C@@H](C(=O)[C@@H](C)[C@@H](O)[C@H](C)CCc1ccc(C)c(O)c1C(=O)O)[C@H]1O[C@](CC)([C@H]2CC[C@](O)(CC)[C@H](C)O2)C[C@@H]1C,76,i,i,64.6,nt,i
COc1ccc2oc(=O)cc(-c3cc4cccc(OC)c4o3)c2c1,i,i,i,i,nt,i
CCNC(=O)C/C(C)=N/NC(=O)C(=O)Nc1ccc(CC)cc1,i,i,i,4.7,i,i
CN(C(=O)c1cccc(S(=O)(=O)N2CCCC2)c1)C1CCCCC1,nt,nt,i,nt,nt,nt
Cc1ccccc1Cn1nc(C)c(NC(=O)c2ccccc2)c1C,i,i,i,7.6,i,i
Oc1cccc(/C=N/N(Cc2ccccc2)c2ccccc2)c1,i,-7.19,i,i,i,6
COC(=O)C1CCN(S(=O)(=O)c2ccc(NC(C)=O)cc2)CC1,i,i,i,i,i,i
CC(C)CNC(=O)c1ccccc1NC(=O)c1ccc(CSc2ccccc2)cc1,i,i,i,i,i,7
O=C(NC1CCCCC1)C(c1ccc2ncccc2c1)N(Cc1ccccc1)C(=O)c1cccs1 (stereo not given),i,i,i,i,nt,i
CCC1C(c2ccccc2)N(C)C(c2ccccc2)CC1(O)c1ccccc1 (stereo not given),i,i,i,i,nt,12
CC1CN(c2ccc([N+](=O)[O-])c(NCCOc3ccc(Cl)cc3)c2)CC(C)N1 (stereo not given),i,i,i,i,nt,9
O=C(COC(=O)CCC(=O)c1cccs1)NC1CCCCC1,nt,nt,i,nt,nt,nt
Cc1cccc(CS(=O)(=O)c2ncc(Cl)c(C(=O)Nc3c(C)cccc3C)n2)c1,i,-6.68,i,i,nt,i
COc1ccc(C)cc1Nc1n[n+](-c2ccccc2)c(-c2ccc(OC)c(OC)c2OC)s1,i,i,i,i,nt,11
C=CC[C@H](CC(=O)N(CCO)Cc1ccccc1)C(=O)N[C@H](COC(=O)[C@@H](CC=C)CC(=O)OC(C)(C)C)c1ccccc1,nt,nt,i,nt,nt,nt
CCOc1cc(/C=N/Nc2nc(N3CCCC3)nc(N3CCCC3)n2)ccc1O,i,i,i,i,i,i
COc1ccc(CCCN2CCC(CN3CCNC(=O)C3=O)CC2)cc1OC,nt,nt,i,nt,nt,nt
Clc1ccccc1/C=N/NC1=Nc2cccc3cccc1c23,i,i,i,i,i,i
COc1ccc(S(=O)(=O)NCCSCc2ccco2)cc1,i,i,i,i,nt,i
COc1ccccc1OCCCOc1c(Cl)cc(C)cc1Cl,i,i,i,i,i,i
COc1ccccc1-c1cn[nH]c1-c1ccc(OCc2ccc(F)cc2)cc1O,i,i,i,i,i,6
